Results from ChEMBL document CHEMBL3400042, “Mitotic arrest of breast cancer MDA-MB-231 cells by a halogenated thieno[3,2-d]pyrimidine” (Bioorg Med Chem Lett, 2015).
pIC50: −log10 of the molar value. Active and inactive are the calls of the source. The calls are words filed in the database; no cut-off is given here.

Experiments:
MDA-MB-231 [1] = assay: Cytotoxicity against human MDA-MB-231 cells after 48 hrs by MTT assay; format: functional, cell-based; details: MDA-MB-231, 48 h
Outline: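 MDA-MB-231 cells exposed to a range of compound concentrations for 48 h, then viability read by MTT. IC50 (50% cell death) obtained by non-linear regression to a sigmoidal dose-response function; mean ± SD of three independent experiments.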

MDA-MB-231 [2] = assay: Induction of cell cycle arrest in human MDA-MB-231 cells assessed as accumulation at G2/M phase at 15 uM after 48 hrs by propidium iodide staining based flow cytometry; format: functional
Outline: (§1)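 After 48 h of compound exposure, MDA-MB-231 cells were fixed, stained with propidium iodide and analysed by flow cytometry, with at least 3000 cells per population. Phase fractions (<G1, G1, S, G2/M, >G2) were compared with DMSO vehicle controls. Values are mean ± SD of 4 independent cell samples.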

MDA-MB-231 [3] = assay: Induction of cell cycle arrest in human MDA-MB-231 cells assessed as reduction in accumulation at G1 phase at 15 uM after 48 hrs by propidium iodide staining based flow cytometry; format: functional; outline: as §1
MDA-MB-231 [4] = assay: Induction of cell cycle arrest in human MDA-MB-231 cells assessed as reduction in accumulation at S phase at 15 uM after 48 hrs by propidium iodide staining based flow cytometry; format: functional; outline: as §1
MDA-MB-231 [5] = assay: Induction of cell cycle arrest in human MDA-MB-231 cells assessed as < G1 DNA content at 15 uM after 48 hrs by propidium iodide staining based flow cytometry; format: functional; outline: as §1
MDA-MB-231 [6] = assay: Induction of cell cycle arrest in human MDA-MB-231 cells assessed as >G2 DNA content at 15 uM after 48 hrs by propidium iodide staining based flow cytometry; format: functional; outline: as §1
MDA-MB-231 [7] = assay: Induction of cell cycle arrest in human MDA-MB-231 cells assessed as accumulation at G1 phase at 8 uM after 48 hrs by propidium iodide staining based flow cytometry; format: functional; outline: as §1
MDA-MB-231 [8] = assay: Induction of cell cycle arrest in human MDA-MB-231 cells assessed as accumulation at S phase at 8 uM after 48 hrs by propidium iodide staining based flow cytometry; format: functional; outline: as §1
MDA-MB-231 [9] = assay: Induction of cell cycle arrest in human MDA-MB-231 cells assessed as accumulation at G2/M phase at 8 uM after 48 hrs by propidium iodide staining based flow cytometry; format: functional; outline: as §1
MDA-MB-231 [10] = assay: Induction of cell cycle arrest in human MDA-MB-231 cells assessed as < G1 DNA content at 8 uM after 48 hrs by propidium iodide staining based flow cytometry; format: functional; outline: as §1
MDA-MB-231 [11] = assay: Induction of cell cycle arrest in human MDA-MB-231 cells assessed as >G2 DNA content at 8 uM after 48 hrs by propidium iodide staining based flow cytometry; format: functional; outline: as §1

Row | SMILES | pIC50 (MDA-MB-231 [1]) | Activity (MDA-MB-231 [2]) [%] | Activity (MDA-MB-231 [3]) | Activity (MDA-MB-231 [4]) | Activity (MDA-MB-231 [5]) | Activity (MDA-MB-231 [6]) | Activity (MDA-MB-231 [7]) | Activity (MDA-MB-231 [8]) | Activity (MDA-MB-231 [9]) | Activity (MDA-MB-231 [10]) | Activity (MDA-MB-231 [11])
1 | Clc1nc(Cl)c2sccc2n1 | 5.05 | >70 | Active | Active | inactive | inactive | – | – | – | – | –
2 | Clc1nc(Cl)c2scc(Br)c2n1 | 5.23 | – | – | – | – | – | inactive | inactive | inactive | inactive | inactive
